How the values were obtained:
[1] = Ratio of EC50 for dog MDCK cells to MIC for vancomycin-resistant Staphylococcus aureus clinical isolate 2; type: toxicity
[2] = Ratio of EC50 for dog MDCK cells to MIC for vancomycin-resistant Staphylococcus aureus clinical isolate 1; type: toxicity
[3] = system: Staphylococcus aureus; test: Antibacterial activity against methicillin-resistant Staphylococcus aureus ATCC 33591 after 24 hrs by tecan plate reader analysis; type: functional; conditions: ATCC 33591, 24 h
Method in brief: (§1)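 Colony grown 24 h on NB agar at 37 °C, then 6 h in nutrient broth to mid-log (10⁸ CFU/mL by drop plating), diluted to 10⁵ CFU/mL in Mueller Hinton broth; added 9:1 to two-fold serial compound dilutions in MHB. Incubated 24 h, 37 °C; OD600 read. Triplicate per concentration, experiment run twice; MIC taken from the range of triplicate OD values.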

[4] = system: Escherichia coli; test: Antibacterial activity against Escherichia coli MTCC 443 after 24 hrs by tecan plate reader analysis; type: functional; conditions: MTCC 443, 24 h
Method in brief: (§2)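 Broth microdilution MIC. Glycerol stocks grown on MacConkey agar 24 h at 37 °C, then a single colony in nutrient broth 6 h to mid-log (~10⁸ CFU/mL). Cells diluted to 10⁵ CFU/mL in Mueller Hinton broth and added to two-fold compound dilutions. Incubated 24 h at 37 °C, OD600 read. Triplicate wells, experiment run twice.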

[5] = system: Acinetobacter baumannii; test: Antibacterial activity against Acinetobacter baumannii MTCC 1425 after 24 hrs by tecan plate reader analysis; type: functional; conditions: MTCC 1425, 24 h; method in brief: as §2
[6] = system: Klebsiella pneumoniae; test: Antibacterial activity against Klebsiella pneumoniae ATCC 700603 after 24 hrs by tecan plate reader analysis; type: functional; conditions: Klebsiella pneumoniae, 700603, 24 h; method in brief: as §2
[7] = system: Pseudomonas aeruginosa; test: Antibacterial activity against Pseudomonas aeruginosa MTCC 424 after 24 hrs by tecan plate reader analysis; type: functional; conditions: MTCC 424, 24 h; method in brief: as §2
[8] = Hemolytic activity in human erythrocytes after 1 hr; type: ADME, cell-based, Erythrocyte
Method in brief: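 Heparinized donor blood. Erythrocytes washed three times in PBS and resuspended to 5 vol%, then mixed 3:1 with compound serially diluted in water. Incubated 1 h at 37 °C and centrifuged. Supernatant A540 read; % hemolysis relative to water and 0.1 vol% Triton-X controls.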

[9] = Selectivity index, ratio of HC50 for human erythrocytes to MIC for methicillin-resistant Staphylococcus aureus ATCC 33591; type: toxicity; conditions: read-out: Selectivity Index
[10] = system: Staphylococcus aureus; test: Antibacterial activity against methicillin-resistant Staphylococcus aureus R3545 clinical isolate after 24 hrs by tecan plate reader analysis; type: functional; conditions: R3545, 24 h; method in brief: as §1
[11] = system: Staphylococcus aureus; test: Antibacterial activity against methicillin-resistant Staphylococcus aureus R3889 clinical isolate after 24 hrs by tecan plate reader analysis; type: functional; conditions: R3889, 24 h; method in brief: as §1
[12] = system: Staphylococcus aureus; test: Antibacterial activity against methicillin-resistant Staphylococcus aureus R3890 clinical isolate after 24 hrs by tecan plate reader analysis; type: functional; conditions: R3890, 24 h; method in brief: as §1
[13] = system: Staphylococcus aureus; test: Antibacterial activity against vancomycin-resistant Staphylococcus aureus clinical isolate 1 after 24 hrs by tecan plate reader analysis; type: functional; conditions: clinical isolate 1, 24 h; method in brief: as §1
[14] = system: Staphylococcus aureus; test: Antibacterial activity against vancomycin-resistant Staphylococcus aureus clinical isolate 4 after 24 hrs by tecan plate reader analysis; type: functional; conditions: clinical isolate 4, 24 h; method in brief: as §1
[15] = system: MDCK; test: Cytotoxicity against dog MDCK cells after 24 hrs by alamar blue assay; type: cell-based; conditions: Canis lupus familiaris
Method in brief: (§3)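 About 10⁴ cells/well in DMEM with 10% FBS. Medium replaced with two-fold compound dilutions and incubated 24 h at 37 °C, 5% CO₂. Alamar Blue added for a further 4 h, absorbance 570 nm (600 nm reference). Viability normalized to untreated and 0.1% Triton-X wells. Triplicates; sigmoidal fit gives the 50% viability concentration.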

[16] = system: A549; test: Cytotoxicity against human A549 cells after 24 hrs by alamar blue assay; type: cell-based; conditions: A549, 24 h; method in brief: as §3
[17] = system: Staphylococcus aureus; test: Bactericidal activity against planktonic phase of methicillin-resistant Staphylococcus aureus ATCC 33591 assessed as log reduction in bacterial colony forming units at 16 ug/ml incubated for 2 hrs followed by plating on agar plate for 24 hrs by time-kill kinetic assay; type: functional
Method in brief: (§4)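 Time-kill: 6 h mid-log culture diluted to 10⁵ CFU/mL in MHB, incubated at 37 °C with compound at […]; 0.9% saline control. Aliquots at 1, 2, 4, 6, 8 and 12 h ten-fold diluted in saline, plated on NB agar 24 h at 37 °C; colonies counted, log scale.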

[18] = system: Staphylococcus aureus; test: Bactericidal activity against planktonic phase of methicillin-resistant Staphylococcus aureus R3545 assessed as log reduction in bacterial colony forming units at 16 ug/ml incubated for 4 hrs followed by plating on agar plate for 24 hrs by time-kill kinetic assay; type: functional; method in brief: as §4
[19] = system: Staphylococcus aureus; test: Bactericidal activity against planktonic phase of methicillin-resistant Staphylococcus aureus ATCC 33591 assessed as bacterial killing at 32 ug/ml incubated for 1 hr followed by plating on agar plate for 24 hrs by time-kill kinetic assay relative to control; type: functional; method in brief: as §4
[20] = system: Staphylococcus aureus; test: Bactericidal activity against planktonic phase of methicillin-resistant Staphylococcus aureus R3545 assessed as bacterial killing at 32 ug/ml incubated for 1 hr followed by plating on agar plate for 24 hrs by time-kill kinetic assay relative to control; type: functional; method in brief: as §4
[21] = system: Staphylococcus aureus; test: Induction of membrane permeabilization in Staphylococcus aureus ATCC 33591 assessed as increase in fluorescence intensity measured upto 28 mins by propidium iodide staining based fluorescence spectroscopic technique; type: functional, organism-based
Method in brief: (§5)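 Mid-log MRSA washed in 5 mM HEPES and resuspended in 1:1 HEPES (5 mM) and glucose (5 mM). Propidium iodide added at 10 µM final. Baseline fluorescence (ex 535/em 617 nm) read 4 min, compound in water added, read to 28 min. Water control; triplicates averaged.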

[22] = system: Staphylococcus aureus; test: Induction of membrane permeabilization in Staphylococcus aureus R3545 assessed as increase in fluorescence intensity measured upto 28 mins by propidium iodide staining based fluorescence spectroscopic technique; type: functional, organism-based; method in brief: as §5
[23] = system: Staphylococcus aureus; test: Induction of membrane depolarization in Staphylococcus aureus ATCC 33591 assessed as increase in fluorescence intensity measured upto 28 mins by DiSC3 staining based fluorescence spectroscopic technique; type: functional, organism-based
Method in brief: (§6)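 Mid-log MRSA washed in 5 mM HEPES pH 7.4 and resuspended in 1:1:1 HEPES (5 mM), glucose (5 mM) and KCl (100 mM). Loaded with DiSC3(5) at 2 µM final, 30 min in the dark. Baseline fluorescence (ex 622/em 670 nm) read 4 min, compound added, monitored to 28 min. Water control; triplicates averaged.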

[24] = system: Staphylococcus aureus; test: Induction of membrane depolarization in Staphylococcus aureus R3545 assessed as increase in fluorescence intensity measured upto 28 mins by DiSC3 staining based fluorescence spectroscopic technique; type: functional, organism-based; method in brief: as §6
[25] = Ratio of EC50 for human A549 cells to MIC for vancomycin-resistant Staphylococcus aureus clinical isolate 1; type: toxicity
[26] = Ratio of EC50 for human A549 cells to MIC for vancomycin-resistant Staphylococcus aureus clinical isolate 2; type: toxicity

With `CCCCCCCCNC(=O)C[N+](C)(CCO)CCCCCC[N+](C)(CCO)CC(=O)NCCCCCCCC.[Br-].[Br-]` (stereo unspecified) the selectivity ratio [1] was 22, the selectivity ratio [2] was 22 and the MIC [3] was 1 to 2 µg/mL. The MIC [4] was 4 to 8 µg/mL, the MIC [5] was 16 µg/mL and the MIC [6] was 32 µg/mL. For the same compound, the MIC [7] was 16 µg/mL, the HC50 at 1 h [8] was 222 µg/mL and the selectivity ratio [9] was 222. It also gave an MIC [10] of 1 to 2 µg/mL, an MIC [11] of 1 µg/mL and an MIC [12] of 4 µg/mL. The MIC [13] was 2 µg/mL, the MIC [14] was 2 µg/mL and the EC50 [15] was 45 µg/mL. For the same compound, the EC50 [16] was 44 µg/mL, the Activity [17] was 5.4 log10CFU/ml and the Activity [18] was 5.6 log10CFU/ml. The Activity [19] was 100%, the Activity [20] was 100% and the Activity [21] was “Dose-dependent effect”. The Activity [22] was “Dose-dependent effect”, the Activity [23] was “Dose-dependent effect” and the Activity [24] was “Dose-dependent effect”. It also gave a selectivity ratio [25] of 22 and a selectivity ratio [26] of 22.

— ChEMBL document CHEMBL4373680, “Small antibacterial molecules highly active against drug-resistant Staphylococcus aureus” (Medchemcomm, 2019)
